The values that follow come from ChEMBL document CHEMBL4765357, “Development of small-molecule inhibitors of fatty acyl-AMP and fatty acyl-CoA ligases in Mycobacterium tuberculosis” (Eur J Med Chem, 2020).

Each structure is given as a SMILES string. Values after ≈ are worked out from the molar mass of the structure shown.

For test [1], the target named is T1, Long-chain-fatty-acid--AMP ligase FadD28 (Mycobacterium tuberculosis, UniProt P9WQ59).
T1 sequence (P9WQ59 whole entry): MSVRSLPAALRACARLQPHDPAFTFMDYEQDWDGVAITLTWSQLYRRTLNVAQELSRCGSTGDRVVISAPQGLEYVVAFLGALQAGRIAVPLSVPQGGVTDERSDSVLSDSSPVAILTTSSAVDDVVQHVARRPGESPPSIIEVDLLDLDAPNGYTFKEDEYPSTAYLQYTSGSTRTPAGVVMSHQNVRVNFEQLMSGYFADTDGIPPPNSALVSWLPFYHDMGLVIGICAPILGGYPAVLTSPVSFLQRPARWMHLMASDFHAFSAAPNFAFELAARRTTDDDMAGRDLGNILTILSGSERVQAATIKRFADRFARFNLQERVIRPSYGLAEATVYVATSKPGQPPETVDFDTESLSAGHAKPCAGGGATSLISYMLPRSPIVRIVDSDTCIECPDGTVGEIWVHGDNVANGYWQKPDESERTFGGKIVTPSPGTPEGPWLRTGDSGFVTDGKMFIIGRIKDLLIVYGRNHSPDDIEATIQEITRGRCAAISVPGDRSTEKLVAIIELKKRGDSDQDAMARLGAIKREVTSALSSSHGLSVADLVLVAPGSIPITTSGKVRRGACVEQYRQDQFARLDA
Briefly: Inhibition of Mycobacterium tuberculosis H37Rv FAAL28 Spectra expressed in Escherichia coli BL21(DE3) cells assessed as cleavage of MEsG by spectroscopic analysis. The conditions noted are these: read-out: Ki(app). In outline:
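Coupled continuous assay with pyrophosphatase (0.04 U) and nucleoside phosphorylase (0.1 U), using 0.45 μM FAAL28 and 33 μM tetradecanoic acid. Buffer was 50 mM Tris·HCl pH 8.0 with 2.5 mM ATP, 5 mM MgCl₂, 0.5 mM DTT, 150 mM hydroxylamine and 0.2 mM MesG. Apparent Ki came from a Morrison equation fit.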

Test [2] deals with Mycobacterium tuberculosis. As to the kind of experiment: Antimycobacterial activity against Mycobacterium tuberculosis H37Rv ATCC 27294 assessed as inhibition of bacterial growth under GAST medium condition after 7 to 14 days by broth microdilution method. The settings on record: time 7-14 day. In kind it is functional. The essentials:
(§1)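 Mtb H37Rv ATCC 27294 by broth microdilution in GAST or 7H9 base with 5 g/L BSA fraction V, 0.8 g/L NaCl and 0.05% tyloxapol. Carbon source was 20 mM glycerol/10 mM glucose or 0.05 mM sodium palmitate. Compounds came from DMSO stocks with DMSO-only controls. Inoculum was 10⁴-10⁵ cells; growth was read at 7 and 14 days. MIC is the concentration giving >99% growth inhibition; runs were in triplicate.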
Background: Dilution methods test growth across graded concentrations, often in twofold steps.

The target in test [3] is T2, Medium/long-chain-fatty-acid--CoA/3-oxocholest-4-en-26-oate--CoA ligase (Mycobacterium tuberculosis, UniProt P9WQ51).
T2 sequence (P9WQ51 whole entry): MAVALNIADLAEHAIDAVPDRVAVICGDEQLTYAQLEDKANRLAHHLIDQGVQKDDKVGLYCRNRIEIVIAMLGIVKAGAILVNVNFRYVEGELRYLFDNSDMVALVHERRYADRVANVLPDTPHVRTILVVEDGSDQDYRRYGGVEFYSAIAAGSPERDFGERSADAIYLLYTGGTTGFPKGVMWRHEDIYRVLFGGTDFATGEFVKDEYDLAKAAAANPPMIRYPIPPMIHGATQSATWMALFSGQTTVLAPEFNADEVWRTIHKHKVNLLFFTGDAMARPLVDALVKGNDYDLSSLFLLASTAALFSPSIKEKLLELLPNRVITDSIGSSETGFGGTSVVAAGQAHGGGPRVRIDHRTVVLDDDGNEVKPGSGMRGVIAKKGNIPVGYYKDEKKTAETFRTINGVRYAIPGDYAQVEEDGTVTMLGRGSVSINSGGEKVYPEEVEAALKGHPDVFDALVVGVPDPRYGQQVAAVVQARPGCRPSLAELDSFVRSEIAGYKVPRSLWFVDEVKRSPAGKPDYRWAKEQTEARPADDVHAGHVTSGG
As to the kind of experiment: Inhibition of Mycobacterium tuberculosis H37Rv FACL19 Spectra expressed in Escherichia coli BL21(DE3) cells assessed as cleavage of MEsG by spectroscopic analysis. The conditions noted are these: read-out: Ki(app). In outline: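 FACL19 (0.167 μM) with 250 μM dodecanoic acid in a coupled MesG assay with pyrophosphatase and nucleoside phosphorylase. Buffer was 50 mM Tris·HCl pH 8.0 with 2.5 mM ATP, 5 mM MgCl₂, 0.5 mM DTT and 150 mM hydroxylamine. Apparent Ki came from a Morrison tight-binding fit.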

The subject of test [4] is Mycobacterium tuberculosis. As to the kind of experiment: Antimycobacterial activity against Mycobacterium tuberculosis H37Rv ATCC 27294 assessed as inhibition of bacterial growth under 7H9 medium condition after 7 to 14 days in presence of palmitate by broth microdilution method. It is filed as functional. The conditions noted are these: time 7-14 day. In outline:
as §1

For a further test, the system named is Vero. Briefly: Cytotoxicity against African green monkey Vero cells assessed as reduction in cell viability after 72 hrs by MTT assay. In kind it is cell-based. The conditions noted are these: Chlorocebus sabaeus. The essentials: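 Vero cells were seeded at (2.5–5.0) × 10⁴ per well in MEM with 5% FBS and penicillin/streptomycin. Compounds were added from 20 mM DMSO stocks to a final 100 μM. Controls were 0.5% and 50% DMSO, all in triplicate. After 72 h at 37 °C in 5% CO₂, cells got 1 mg/mL MTT for 3 h. Formazan was dissolved in isopropanol and read at 570/650 nm, with viability expressed relative to DMSO control.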
(Tetrazolium assays rely on reduction of a dye to a coloured formazan, in cell work by metabolically active cells.)

Test [5] concerns Mycobacterium tuberculosis. Briefly: Antimycobacterial activity against Mycobacterium tuberculosis H37Rv ATCC 27294 assessed as inhibition of bacterial growth under 7H9 medium condition after 7 to 14 days by broth microdilution method. In kind it is functional. The conditions noted are these: time 7-14 day. In outline:
as §1

With `Nc1ncnc2c1ncn2[C@@H]1O[C@H](COS(=O)(=O)NC(=O)CCCCCCCCCCOc2cccc(Cl)c2)[C@@H](O)[C@H]1O`, the Ki in test [1] amounted to 0.5 µM; in test [3] it was 26.4 µM. Further, in test [2], the MIC came out at 25 µM (≈ 16 µg/mL).
With `Nc1ncnc2c1ncn2[C@@H]1O[C@H](CNS(=O)(=O)NC(=O)CCCCCCCCCCOc2ccccc2)[C@@H](O)[C@H]1O`, the figures for the Ki in test [1] and in test [3] were 3.1 µM and greater than 100 µM, respectively. Moreover, the MIC in test [2] was 1.56 µM (≈ 0.945 µg/mL).
As for `CCCCCC(=O)NS(=O)(=O)OC[C@H]1O[C@@H](n2cnc3c(N)ncnc32)[C@H](O)[C@@H]1O`, the MIC in test [4] is greater than 100 µM; in test [2], 100 µM (≈ 44.4 µg/mL); in test [5] it was greater than 100 µM. Further, the Ki in test [1] and in test [3] was greater than 100 µM in each case. Moreover, the IC50 in the test on Vero came out at 48.6 µM.
For `CCCCCCCCCCCCCCCCCCCC(=O)NS(=O)(=O)OC[C@H]1O[C@@H](n2cnc3c(N)ncnc32)[C@H](O)[C@@H]1O`, the MIC in test [4], in test [2] and in test [5] was greater than 100 µM in each case. Further, the IC50 in the test on Vero turned out to be 0.1 µM.
Turning to `COc1cccc(OCCCCCCCCCCC(=O)NS(=O)(=O)OC[C@H]2O[C@@H](n3cnc4c(N)ncnc43)[C@H](O)[C@@H]2O)c1`, the results for the Ki in test [1] and in test [3] were 1.7 µM and greater than 100 µM, respectively. Moreover, the MIC in test [2] was 25 µM (≈ 15.9 µg/mL).
On the same counts, the results for `Nc1ncnc2c1ncn2[C@@H]1O[C@H](COS(=O)(=O)NC(=O)CCCCCCCCCCSc2ccccc2)[C@@H](O)[C@H]1O` are 6.3 µM, 41.6 µM and greater than 50 µM.
In the same order, the values of `Nc1ncnc2c1ncn2[C@@H]1O[C@H](COS(=O)(=O)NC(=O)CCCCCCCCCCOc2cccc(C(F)(F)F)c2)[C@@H](O)[C@H]1O` are 4.4 µM, 13.5 µM and 25 µM (≈ 16.9 µg/mL).
`Nc1ncnc2c1ncn2[C@@H]1O[C@H](COS(=O)(=O)NC(=O)CCCCCCCCCCOc2cccc3ccccc23)[C@@H](O)[C@H]1O`: the Ki in test [1] was 25.2 µM; in test [3], 9.64 µM. For the same compound, the MIC in test [2] was greater than 50 µM.
On the same counts, the results for `Nc1ncnc2c1ncn2[C@@H]1O[C@H](COS(=O)(=O)NC(=O)CCCCCCCCCCCOc2ccccc2)[C@@H](O)[C@H]1O` are 2.6 µM, greater than 100 µM and 12.5 µM (≈ 7.76 µg/mL).
Regarding `Nc1ncnc2c1ncn2[C@@H]1O[C@H](COS(=O)(=O)NC(=O)CCCCCCCCCCOc2ccc(Br)cc2)[C@@H](O)[C@H]1O`, the Ki in test [1] stood at 4 µM; in test [3], 10.4 µM. For the same compound, the MIC in test [2] was greater than 50 µM.
`Nc1ncnc2c1ncn2[C@@H]1O[C@H](COS(=O)(=O)NC(=O)CCCCCCCCCCOc2ccc3ccccc3c2)[C@@H](O)[C@H]1O`: the Ki in test [1] worked out at 1.88 µM; in test [3], 20.4 µM. Also, the MIC in test [2] was greater than 50 µM.
With `Nc1ncnc2c1ncn2[C@@H]1O[C@H](COS(=O)(=O)NC(=O)CCCCCCCCCCOc2ccc(Cl)cc2)[C@@H](O)[C@H]1O`, the values for the Ki in test [1] and in test [3] were 2.2 µM and 13.7 µM, respectively. In addition, the MIC in test [2] was 6.25 µM (≈ 4.01 µg/mL).
Regarding `Nc1ncnc2c1ncn2[C@@H]1O[C@H](COS(=O)(=O)NC(=O)CCCCCCCCCCNc2ccccc2)[C@@H](O)[C@H]1O`, the Ki amounted to 7.3 µM in test [1] and 63.4 µM in test [3]. Further, in test [2], the MIC is 12.5 µM (≈ 7.57 µg/mL).
On the same counts, the results for `COc1ccc(OCCCCCCCCCCC(=O)NS(=O)(=O)OC[C@H]2O[C@@H](n3cnc4c(N)ncnc43)[C@H](O)[C@@H]2O)cc1` are 6.6 µM, greater than 100 µM and greater than 50 µM.
In the same order, the values of `Nc1ncnc2c1ncn2[C@@H]1O[C@H](COS(=O)(=O)NC(=O)CCCCCCCCCCOc2cccc(F)c2)[C@@H](O)[C@H]1O` are 1.6 µM, 7.3 µM and 25 µM (≈ 15.6 µg/mL).
On the same counts, the results for `Nc1ncnc2c1ncn2[C@@H]1O[C@H](COS(=O)(=O)NC(=O)CCCCCCCCCCOc2ccccc2C(F)(F)F)[C@@H](O)[C@H]1O` are 1.3 µM, 28.5 µM and greater than 50 µM.
Turning to `Nc1ncnc2c1ncn2[C@@H]1O[C@H](CNS(=O)(=O)OCCCCCCCCCCCOc2ccccc2)[C@@H](O)[C@H]1O`, the Ki in test [1] and in test [3] was greater than 100 µM in each case. Moreover, in test [2], the MIC is greater than 50 µM.
With `CCCCCCCCCCCCCCCC(=O)NS(=O)(=O)OC[C@H]1O[C@@H](n2cnc3c(N)ncnc32)[C@H](O)[C@@H]1O`, the figures for the MIC in test [4], in test [2] and in test [5] were greater than 100 µM, 6.25 µM (≈ 3.65 µg/mL) and 100 µM (≈ 58.5 µg/mL), respectively. In addition, the Ki in test [1] turned out to be 1 µM. For the same compound, in the test on Vero, the IC50 was 0.3 µM.
As to `Nc1ncnc2c1ncn2[C@@H]1O[C@H](COS(=O)(=O)NC(=O)CCCCCCCCCCOc2ccccc2Cl)[C@@H](O)[C@H]1O`, the Ki in test [1] is 3.6 µM; in test [3] it was greater than 100 µM. Also, the MIC in test [2] is greater than 50 µM.
As for `Nc1ncnc2c1ncn2[C@@H]1O[C@H](COS(=O)(=O)NCCCCCCCCCCCOc2ccccc2)[C@@H](O)[C@H]1O`, the Ki in test [1] and in test [3] was greater than 100 µM each time. The MIC in test [2] was greater than 50 µM.
Consider `Nc1ncnc2c1ncn2[C@@H]1O[C@H](COS(=O)(=O)NC(=O)CCCCCCCCCCOc2ccc(F)cc2)[C@@H](O)[C@H]1O`, for which the values for the Ki in test [1] and in test [3] were 0.3 µM and 11.4 µM, respectively. Further, the MIC in test [2] is 12.5 µM (≈ 7.81 µg/mL).
Consider `Nc1ncnc2c1ncn2[C@@H]1O[C@H](COS(=O)(=O)NC(=O)CCCCCCCCCCOc2ccccc2F)[C@@H](O)[C@H]1O`, for which the Ki in test [1] is 1.5 µM; in test [3], greater than 100 µM. Also, the MIC in test [2] is greater than 50 µM.
For `Nc1ncnc2c1ncn2[C@@H]1O[C@H](COS(=O)(=O)NC(=O)CCCCCCCCCCOc2ccc(C(F)(F)F)cc2)[C@@H](O)[C@H]1O`, the values for the Ki in test [1] and in test [3] were 15.6 µM and 34.4 µM, respectively. For the same compound, the MIC in test [2] was 25 µM (≈ 16.9 µg/mL).
For the compound `COc1ccccc1OCCCCCCCCCCC(=O)NS(=O)(=O)OC[C@H]1O[C@@H](n2cnc3c(N)ncnc32)[C@H](O)[C@@H]1O`, the Ki in test [1] and in test [3] was greater than 100 µM each time. The MIC in test [2] is greater than 50 µM.
For the compound `CCCC(=O)NS(=O)(=O)OC[C@H]1O[C@@H](n2cnc3c(N)ncnc32)[C@H](O)[C@@H]1O`, the MIC in test [4], in test [2] and in test [5] was greater than 100 µM throughout. For the same compound, the Ki in test [1] and in test [3] was greater than 100 µM throughout. Further, in the test with Vero, the IC50 amounted to 81.4 µM.
As for `Nc1ncnc2c1ncn2[C@@H]1O[C@H](COS(=O)(=O)NC(=O)CCCCCCCCCOc2ccccc2)[C@@H](O)[C@H]1O`, the Ki in test [1] is 6.7 µM; in test [3], greater than 100 µM. Also, the MIC in test [2] was 50 µM (≈ 29.6 µg/mL).

The MIC is the lowest concentration found to suppress growth. As usually defined, the IC50 is the concentration that gives 50% inhibition.
